Assay results published in ChEMBL document CHEMBL1145785, “Design, synthesis, and structure-activity relationships of alkylcarbamic acid aryl esters, a new class of fatty acid amide hydrolase inhibitors” (J Med Chem, 2003).

What was measured:
[1] = biological target: T1, Fatty-acid amide hydrolase 1 (Rattus norvegicus, UniProt P97612); assay: Fatty acid amide hydrolase inhibitory activity in rat brain membrane using [3H]anandamide as a substrate; format: cell membranes
T1 sequence (P97612 whole entry): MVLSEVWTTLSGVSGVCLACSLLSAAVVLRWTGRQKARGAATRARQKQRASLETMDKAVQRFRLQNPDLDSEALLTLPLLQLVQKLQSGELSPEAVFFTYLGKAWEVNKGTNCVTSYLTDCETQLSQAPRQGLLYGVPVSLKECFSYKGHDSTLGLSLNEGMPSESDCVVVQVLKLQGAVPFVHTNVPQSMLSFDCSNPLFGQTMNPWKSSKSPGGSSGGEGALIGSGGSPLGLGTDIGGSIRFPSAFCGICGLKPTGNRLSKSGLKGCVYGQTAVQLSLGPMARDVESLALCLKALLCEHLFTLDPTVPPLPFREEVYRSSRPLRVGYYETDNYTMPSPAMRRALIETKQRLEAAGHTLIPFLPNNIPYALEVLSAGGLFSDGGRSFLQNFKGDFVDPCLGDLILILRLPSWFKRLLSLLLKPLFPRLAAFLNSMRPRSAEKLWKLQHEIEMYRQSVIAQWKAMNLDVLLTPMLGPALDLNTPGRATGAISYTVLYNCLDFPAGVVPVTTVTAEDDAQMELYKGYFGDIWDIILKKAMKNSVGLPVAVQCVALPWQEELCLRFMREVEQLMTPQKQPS
Summary of the method: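 Membrane fractions prepared from rat brain homogenates. FAAH activity measured as hydrolysis of [3H]anandamide, radiolabelled on the ethanolamine (60 Ci/mmol), used as substrate. IC50 taken as the half-maximal concentration for inhibition of hydrolysis.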

[2] = biological target: T1, Fatty-acid amide hydrolase 1; assay: Inhibition of [3H]anandamide binding to fatty acid amide hydrolase of rat brain membrane
Summary of the method: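 Membrane fractions prepared from rat brain homogenates; FAAH activity measured as hydrolysis of anandamide[ethanolamine-3H] (60 Ci/mmol) as substrate. Value reported as half-maximal inhibitory concentration (IC50) of FAAH activity.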

In the case of CCNC(=O)Oc1ccc(C)cc1, the IC50 [1] is reported as > 30 µM.

For O=C(NC1CCCCC1)Oc1ccc(-c2ccccc2)cc1, the IC50 [2] was 2.29 µM.

Cc1cccc(OC(=O)NC2CCCCC2)c1 showed an IC50 [1] of 0.808 µM and an IC50 [2] of 0.813 µM.

For O=C(Nc1cccc(-c2ccccc2)c1)OC1CCCCC1, the IC50 [1] was > 30 µM.

In the case of O=C(NC1CCCCC1)Oc1ccc2ccccc2c1, the IC50 [2] is reported as 0.324 µM.

CCCCNC(=O)Oc1ccc2cc(Br)ccc2c1 was tested, and the IC50 [2] was 0.759 µM.

O=C(NC1CCCCC1)Oc1cccc(-c2ccccc2)c1 was tested, and the IC50 [2] was 0.0631 µM.

In the case of S=C(NC1CCCCC1)Sc1ccc2ccccc2c1, the IC50 [1] is reported as > 30 µM.

Work on CCCCCc1cccc(OC(=O)NC2CCCCC2)c1 yielded an IC50 [1] of 0.188 µM and an IC50 [2] of 0.186 µM.

In the case of CCc1ccc2cc(OC(=O)NC3CCCCC3)ccc2c1, the IC50 [1] is reported as 3.53 µM and the IC50 [2] is reported as 3.55 µM.

Molecule Cc1ccc(OC(=O)NC2CCCCC2)cc1 has an IC50 [2] of 5.37 µM.

CNC(=O)Oc1cccc2ccccc12 [CARBARIL] was tested, and the IC50 [1] was > 30 µM.

O=C(NC1CCCCC1)Sc1ccc2ccccc2c1 showed an IC50 [1] of 15.6 µM.

In the case of S=C(Nc1ccc2ccccc2c1)NC1CCCCC1, the IC50 [1] is reported as > 30 µM.

For CNC(=O)Oc1ccc2ccccc2c1, the IC50 [1] was 18.3 µM.

In the case of CCCCNC(=O)Oc1ccc(OCc2ccccc2)cc1, the IC50 [1] is reported as 0.39 µM and the IC50 [2] is reported as 0.389 µM.

With S=C(NC1CCCCC1)Oc1ccc2ccccc2c1 the IC50 [1] was > 30 µM.

O=C(Nc1ccc2ccccc2c1)NC1CCCCC1 was tested, and the IC50 [1] was > 30 µM.

CCCCNC(=O)Oc1ccc(F)cc1 gave an IC50 [1] of 11.5 µM and an IC50 [2] of 11.5 µM.

With O=C(Cc1ccc2ccccc2c1)NC1CCCCC1 the IC50 [1] was > 30 µM.

O=C(NC1CCCCC1)Oc1ccccc1 showed an IC50 [1] of 3.78 µM and an IC50 [2] of 3.8 µM.

CCCCCCOC(=O)NC1CCCCC1 was tested, and the IC50 [1] was 3.76 µM.

For O=C(NC1CCCCC1)Oc1ccc2cccc(Br)c2c1, the IC50 [1] was 0.174 µM and the IC50 [2] was 0.174 µM.

Work on O=C(NC1CCCCC1)Oc1ccc(/C=C\c2ccccc2)cc1 yielded an IC50 [1] of 0.266 µM and an IC50 [2] of 0.263 µM.

For O=C(NC1CCCCC1)Oc1ccc(/C=C/c2ccccc2)cc1, the IC50 [2] was 3.31 µM.

O=C(NC1CCCCC1)OCCCCCc1ccccc1 was tested, and the IC50 [1] was > 30 µM.
